Active and inactive are the calls of the source. The calls are words filed in the database; no cut-off is given here.
Columns and labels:
Mus musculus [1] = experiment: Anti-alzheimer activity in hippocampus of APP/PS1 dE9 double transgenic mouse model assessed as reduction in glial cell aggregation at 1 to 10 mg/kg, ip administered once daily for 30 consecutive days by immunofluorescence staining; assay type: functional, organism-based; details: dose 1-10 mg/kg, time 30.0 day
In short: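 Brains from dosed female APP/PS1 mice (10 months) were fixed in 4% paraformaldehyde at 4 °C for 24–48 h, taken through a sucrose gradient and OCT, and cut into 15 μm sections. Sections were permeabilized with 0.3% Triton X-100, blocked in 10% BSA for 1 h, and incubated with primary antibody overnight at 4 °C (1:200). Secondary was 1:500 for 1 h at 25 °C, with DAPI counterstain and confocal imaging, in triplicate.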

Mus musculus [2] = experiment: Anti-alzheimer activity in hippocampus of APP/PS1 dE9 double transgenic mouse model assessed as increase in the level of PSD95 at 10 mg/kg, ip administered once daily for 30 consecutive days by Western blot analysis; assay type: functional, organism-based; details: time 30.0 day
In short: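 Hippocampal homogenates from dosed APP/PS1 mice were extracted in RIPA and protein measured by BCA. Samples were run by SDS electrophoresis, transferred to 0.22 μm PVDF for 90 min, blocked with 5% BSA in TBST for 2 h at RT, and probed with primaries 1:1000 overnight at 4 °C. HRP secondary was applied for 2 h at RT.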

PC-12 [3] = experiment: Neuroprotective activity against Abeta1-42 induced rat PC12 cells assessed as decrease in JNK phosphorylation level at 10 uM preincubated for 3 hrs followed by Abeta1-42 induction and measured after 24 hrs by Western blot analysis; assay type: functional, cell-based; details: time 27.0 hrs
In short: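 Aβ1–42 challenge in PC12 cells was 10 μM for 24 h after 3 h pretreatment at 10 μM. SP600125 (1.25 μM) was added 0.5 h before pretreatment where used. Cells were lysed in RIPA and protein measured by BCA. Blotting used PVDF transfer, 5% BSA/TBST block for 2 h, primaries 1:1000 overnight at 4 °C, and HRP secondary for 2 h. Bcl-2/Bax ratio and band intensities were quantified.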

PC-12 [4] = experiment: Neuroprotective activity against Abeta1-42 induced rat PC12 cells assessed as […] at 1.25 to 10 uM preincubated for 3 hrs followed by Abeta1-42 induction and measured after 24 hrs by MTT assay; assay type: functional, cell-based; details: dose 1.25-10 µM, time 27.0 hrs
In short: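 PC12 cells were seeded at 5×10^3/well and pretreated 3 h with test compound (range or 10 μM), with or without SP600125 1.25 μM for 0.5 h beforehand. Cells were then exposed to 10 μM Aβ1–42 oligomers for 24 h. MTT 0.5 mg/mL was added for 3–4 h, formazan dissolved in DMSO, and absorbance read at 570 nm. Viability is given as % of control.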

PC-12 [5] = experiment: Induction of apoptosis in Abeta1-42 induced rat PC12 cells assessed as early apoptosis at 10 uM preincubated for 3 hrs followed by Abeta1-42 induction and measured after 24 hrs by Annexin V-FITC/PI staining based flow cytometry analysis (reference value: 1.5%); assay type: functional; details: time 27 hrs

## C=C[C@@]1(C)Cc2occ(C)c2[C@@H]2OC(=O)C(=C)[C@@H]21 [ISOLINDERALACTONE]
Mus musculus [1]
  Activity: Active
Mus musculus [2]
  Activity: Active
PC-12 [3]
  Activity: Active
PC-12 [4]
  Activity: Active
PC-12 [5]
  Activity: 2%

— ChEMBL document CHEMBL5390295, “Isolinderalactone Ameliorates the Pathology of Alzheimer's Disease by Inhibiting the JNK Signaling Pathway” (2023)
